System: DU-145 prostate carcinoma cells
Test: MTT cell viability assay
Type: cell-based
Details: 24 h
Outline: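 DU-145 prostate carcinoma cells grown at 37 °C, 5% CO2, then seeded at 1.5 × 10^5 cells per well. Test compound dilution series (10–500 μg/mL) prepared in RPMI-1640 and applied for 24 h; viability read by MTT, expressed as IC50. Elevated-Zn2+ conditions: medium adjusted with 50 μM ZnCl2. DTNB conditions: cells preincubated 1 h in RPMI-1640 with 2.5 mM DTNB, and dilution series supplemented with 1 mM DTNB during the 24 h exposure.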

| Substance | cytotoxicity against DU-145 cells (in words) (elevated Zn2+ (50 μM ZnCl2), no DTNB) | cytotoxicity against DU-145 cells (in words) (normal Zn2+ conditions (no ZnCl2 added)) | cytotoxicity against DU-145 cells (in words) (Zn2+ condition not stated) |
| --- | --- | --- | --- |
| (GHHPG)2 | No activity | No activity | – |
| H2N-EAEAEA-SS-(Ac)CAhxGHHPHGHHPH-amide (disulfide) [(EA)3-thiol] | – | – | no activity |

— PMC7081261 (ACS Omega, 2020)
